Data on 22 compounds can be found in ChEMBL document CHEMBL4425104, “Structure-Based Design of Potent Nicotinamide Phosphoribosyltransferase Inhibitors with Promising in Vitro and in Vivo Antitumor Activities” (J Med Chem, 2016).

In general, GI50 refers to the concentration giving 50% growth inhibition. What is called pIC50 is the negative decadic logarithm of the IC50, by convention in mol/L.

In one assay the test system is U-937. The assay is described as follows: Cytotoxicity against human U937 cells assessed as cell growth inhibition after 72 hrs by CCK-8 assay. Particulars: U-937, 72 h. Type of assay: functional. In short, it runs like this: (§1)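 HeLa, MCF7, H1975, U937 and MDA-MB-231 kept in RPMI or DMEM with 10% FBS and 1% pen/strep at 37 °C, 5% CO2. Seeded at 400-800 cells/well in 384-well format, exposed to a concentration series or solvent control for 72 h. CCK-8 added, absorbance read at 450 nm, IC50 fitted from dose-response curves.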
For orientation: Tetrazolium dyes change colour on reduction, which living cells bring about.

For another assay, the system named is MDA-MB-231. The assay is described as follows: Cytotoxicity against human MDA-MB-231 cells assessed as cell growth inhibition after 72 hrs by CCK-8 assay. Type of assay: functional. The note with it: MDA-MB-231, 72 h. The procedure, abridged: as §1
Assay [1] concerns the target Nicotinamide phosphoribosyltransferase (Homo sapiens, UniProt P43490). The assay is described as follows: Inhibition of recombinant NAMPT (unknown origin) using nicotinamide as substrate measured every 5 mins for 30 mins in presence of recombinant NMNAT1.
Another assay has as its system NCI-H1975. The assay is described as follows: Cytotoxicity against human NCI-H1975 cells assessed as cell growth inhibition after 72 hrs by CCK-8 assay. The class given is functional. Particulars: NCI-H1975, 72 h. The procedure, abridged:
as §1

A further assay relates to MCF7. The assay is described as follows: Cytotoxicity against human MCF7 cells assessed as cell growth inhibition after 72 hrs by CCK-8 assay. Type of assay: functional. Particulars: MCF7, 72 h. In short, it runs like this: as §1
The subject of a further assay is HeLa. The assay is described as follows: Cytotoxicity against human HeLa cells assessed as cell growth inhibition after 72 hrs by CCK-8 assay. Type of assay: functional. The procedure, abridged:
as §1

Each structure is given as a SMILES string. pIC50: −log10 of the molar value.

Sequence of Nicotinamide phosphoribosyltransferase (P43490 whole entry): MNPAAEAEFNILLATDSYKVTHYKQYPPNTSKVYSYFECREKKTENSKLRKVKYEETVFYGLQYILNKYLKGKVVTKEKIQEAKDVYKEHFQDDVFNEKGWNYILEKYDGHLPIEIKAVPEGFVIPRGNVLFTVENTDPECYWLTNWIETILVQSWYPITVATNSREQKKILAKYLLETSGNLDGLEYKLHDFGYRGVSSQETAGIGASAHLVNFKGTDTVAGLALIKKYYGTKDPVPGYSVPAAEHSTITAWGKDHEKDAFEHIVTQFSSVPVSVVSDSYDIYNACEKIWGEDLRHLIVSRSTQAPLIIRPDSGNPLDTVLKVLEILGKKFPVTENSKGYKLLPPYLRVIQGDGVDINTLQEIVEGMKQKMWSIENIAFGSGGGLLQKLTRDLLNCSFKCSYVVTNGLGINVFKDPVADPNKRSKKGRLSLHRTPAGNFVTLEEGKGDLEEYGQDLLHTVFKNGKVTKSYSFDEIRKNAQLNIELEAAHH

Turning to `CC(C)N(CCc1c[nH]c2ccccc12)Cc1ccc(CCCCCNC(=O)/C=C/c2cccnc2)cc1`, the GI50 in the assay with U-937 was 0.00061 µM; in the assay with MDA-MB-231 it was 0.00089 µM; with NCI-H1975, 0.0042 µM; in the assay on MCF7, 0.00063 µM; in the assay on HeLa, 0.00323 µM. The pIC50 in assay [1] is 7.17.

As to `CCCN(CCc1c[nH]c2ccccc12)Cc1ccc(CCCNC(=O)/C=C/c2cccnc2)cc1`, the GI50 in the assay with U-937 amounted to 0.0281 µM; in the assay with MDA-MB-231 it was 0.036 µM; in the assay with NCI-H1975, 0.109 µM; with MCF7, 0.0238 µM; in the assay with HeLa it was 0.0557 µM. For the same compound, the pIC50 in assay [1] was 6.26.

Take `CC(C)N(CCc1c[nH]c2ccccc12)Cc1ccc(CCCCCCCNC(=O)/C=C/c2cccnc2)cc1`: the GI50 was determined as 0.00075 µM with U-937; 0.00084 µM in the assay with MDA-MB-231; 0.0042 µM with NCI-H1975; 0.00074 µM in the assay on MCF7; 0.00264 µM in the assay on HeLa. Also, the pIC50 in assay [1] is 7.28.

For the compound `CC(C)N(CCc1ccccc1)Cc1ccc(CCCCCNC(=O)/C=C/c2cccnc2)cc1`, the GI50 was 0.00621 µM in the assay with U-937; 0.0101 µM with MDA-MB-231; 0.0613 µM with NCI-H1975; 0.00718 µM in the assay with MCF7; 0.0196 µM with HeLa. The pIC50 in assay [1] was 6.55.

For `CN(CCc1c[nH]c2ccccc12)Cc1ccc(CCCNC(=O)/C=C/c2cccnc2)cc1`, the GI50 stood at 0.0691 µM in the assay on U-937; 0.0847 µM in the assay with MDA-MB-231; 0.224 µM in the assay on NCI-H1975; 0.0754 µM in the assay with MCF7; 0.25 µM in the assay with HeLa. In addition, the pIC50 in assay [1] is 6.11.

Consider `COc1ccc(CCN(Cc2ccc(CCCCCNC(=O)/C=C/c3cccnc3)cc2)C(C)C)cc1`, for which the GI50 amounted to 0.00212 µM with U-937; 0.00286 µM with MDA-MB-231; 0.00987 µM in the assay with NCI-H1975; 0.00138 µM in the assay on MCF7; 0.00695 µM with HeLa. For the same compound, in assay [1], the pIC50 is 7.26.

Consider `CC(C)N(CCc1ccc(C(F)(F)F)cc1)Cc1ccc(CCCCCNC(=O)/C=C/c2cccnc2)cc1`, for which the GI50 in the assay on U-937 came to 0.00157 µM; in the assay on MDA-MB-231 it was 0.0024 µM; in the assay on NCI-H1975 it was 0.00954 µM; in the assay with MCF7, 0.0016 µM; in the assay on HeLa, 0.00898 µM. The pIC50 in assay [1] is 6.44.

Consider `O=C(/C=C/c1cccnc1)NCCCCC1CCN(C(=O)c2ccccc2)CC1` [DAPORINAD], for which the GI50 worked out at 0.00036 µM in the assay with U-937; 0.00078 µM in the assay on MDA-MB-231; 0.00395 µM in the assay on NCI-H1975; 0.00029 µM with MCF7; 0.00134 µM with HeLa.

With `CC(C)N(CCc1ccc(F)cc1)Cc1ccc(CCCCCNC(=O)/C=C/c2cccnc2)cc1`, the GI50 was determined as 0.00767 µM in the assay with U-937; 0.0136 µM in the assay with MDA-MB-231; 0.0341 µM in the assay with NCI-H1975; 0.00737 µM in the assay on MCF7; 0.0209 µM in the assay on HeLa. In addition, the pIC50 in assay [1] is 6.83.

In the case of `CC(C)N(CCc1ccsc1)Cc1ccc(CCCCCNC(=O)/C=C/c2cccnc2)cc1`, the GI50 in the assay with U-937 is 0.0148 µM; in the assay with MDA-MB-231, 0.0236 µM; with NCI-H1975 it was 0.0718 µM; in the assay with MCF7 it was 0.00847 µM; in the assay on HeLa it was 0.0437 µM. Moreover, in assay [1], the pIC50 is 6.71.

As for `O=C(/C=C/c1cccnc1)NCCCc1ccc(CN(CCc2c[nH]c3ccccc23)Cc2ccccc2)cc1`, the GI50 with U-937 amounted to 0.0852 µM; in the assay on MDA-MB-231, 0.269 µM; in the assay on NCI-H1975, 0.514 µM; in the assay with MCF7 it was 0.101 µM; in the assay with HeLa, 0.379 µM. The pIC50 in assay [1] is 6.00.

Consider `CC(C)N(CCc1c[nH]c2ccccc12)Cc1ccc(CNC(=O)/C=C/c2cccnc2)cc1`, for which the GI50 in the assay with U-937 came to 0.0779 µM; in the assay with MDA-MB-231 it was 0.134 µM; in the assay with NCI-H1975, 0.335 µM; in the assay with MCF7, 0.0751 µM; in the assay on HeLa, 0.173 µM. For the same compound, in assay [1], the negative-log IC50 (pIC50) was 6.67.

Turning to `O=C(/C=C/c1cccnc1)NCCCc1ccc(CN(CCO)CCc2c[nH]c3ccccc23)cc1`, the GI50 was 0.0183 µM in the assay on U-937; 0.0314 µM with MDA-MB-231; 0.107 µM in the assay on NCI-H1975; 0.0181 µM in the assay with MCF7; 0.0694 µM in the assay on HeLa. The pIC50 in assay [1] was 6.74.

In the case of `O=C(/C=C/c1cccnc1)NCCCc1ccc(CNCCc2c[nH]c3ccccc23)cc1`, the GI50 worked out at 0.187 µM in the assay on U-937; 0.358 µM with MDA-MB-231; 0.963 µM in the assay with NCI-H1975; 0.0869 µM with MCF7; 0.405 µM with HeLa. In addition, the pIC50 in assay [1] is 5.85.

In the case of `Cc1[nH]c2ccccc2c1CCN(Cc1ccc(CCCCCNC(=O)/C=C/c2cccnc2)cc1)C(C)C`, the GI50 in the assay on U-937 worked out at 0.00158 µM; in the assay on MDA-MB-231, 0.00303 µM; with NCI-H1975, 0.0133 µM; in the assay on MCF7 it was 0.00167 µM; in the assay with HeLa, 0.00793 µM. Besides, the pIC50 in assay [1] is 6.92.

Take `CC(C)N(CCc1cccc(C(F)(F)F)c1)Cc1ccc(CCCCCNC(=O)/C=C/c2cccnc2)cc1`: the GI50 in the assay with U-937 was found to be 0.0051 µM; in the assay with MDA-MB-231 it was 0.00692 µM; with NCI-H1975 it was 0.0262 µM; in the assay on MCF7, 0.00241 µM; with HeLa, 0.0152 µM. Besides, in assay [1], the pIC50 is 6.42.

In the case of `CCN(CCc1c[nH]c2ccccc12)Cc1ccc(CCCNC(=O)/C=C/c2cccnc2)cc1`, the GI50 with U-937 is 0.0483 µM; with MDA-MB-231, 0.0764 µM; in the assay with NCI-H1975, 0.314 µM; in the assay with MCF7, 0.041 µM; with HeLa, 0.2 µM. Also, in assay [1], the pIC50 was 6.06.

`CC(C)N(CCc1c[nH]c2ccccc12)Cc1ccc(CCCNC(=O)/C=C/c2cccnc2)cc1`: the GI50 with U-937 was determined as 0.0242 µM; with MDA-MB-231, 0.0305 µM; in the assay on NCI-H1975, 0.0797 µM; with MCF7 it was 0.0224 µM; in the assay with HeLa, 0.0907 µM. The pIC50 in assay [1] was 6.15.

With `CC(=O)O[C@H]1C(=O)[C@@]2(C)[C@H]([C@H](OC(=O)c3ccccc3)[C@]3(O)C[C@H](OC(=O)[C@H](O)[C@@H](NC(=O)c4ccccc4)c4ccccc4)C(C)=C1C3(C)C)[C@]1(OC(C)=O)CO[C@@H]1C[C@@H]2O` [PACLITAXEL], the GI50 was found to be 0.00212 µM in the assay with U-937; 0.00867 µM with MDA-MB-231; 0.00577 µM with NCI-H1975; 0.00438 µM in the assay on MCF7; 0.00234 µM with HeLa.

As for `Cc1ccc(CCN(Cc2ccc(CCCCCNC(=O)/C=C/c3cccnc3)cc2)C(C)C)cc1`, the GI50 in the assay with U-937 was 0.00873 µM; with MDA-MB-231 it was 0.00719 µM; in the assay with NCI-H1975, 0.0392 µM; in the assay on MCF7 it was 0.00553 µM; with HeLa, 0.0266 µM. Moreover, the negative-log IC50 (pIC50) in assay [1] is 7.00.

As for `CC(C)N(Cc1ccccc1)Cc1ccc(CCCCCNC(=O)/C=C/c2cccnc2)cc1`, the GI50 was 0.0111 µM with U-937; 0.0126 µM in the assay on MDA-MB-231; 0.049 µM in the assay on NCI-H1975; 0.00637 µM in the assay on MCF7; 0.0401 µM with HeLa. The pIC50 in assay [1] was 7.08.

As for `CC(C)(C)OC(=O)N(CCc1c[nH]c2ccccc12)Cc1ccc(CCCNC(=O)/C=C/c2cccnc2)cc1`, the GI50 came out at 0.0543 µM with U-937; 0.123 µM in the assay on MDA-MB-231; 0.399 µM in the assay on NCI-H1975; 0.0855 µM in the assay on MCF7; 0.288 µM in the assay with HeLa. Further, in assay [1], the pIC50 is 6.15.
